Where “and” joins values, the source holds several entries; their conditions need not be identical. Identical values can stand only once. Entries after “also recorded” stand apart in the source; their conditions may differ.
Key:
cauliflower pol α = test: Pol assay, cauliflower pol α; format: biochemical; conditions: supplemental Fig. S1A
Outline: (§1)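 Test compound was dissolved in DMSO and sonicated 30 s. It was preincubated with enzyme (0.05 unit final) in 50 mM Tris-HCl pH 7.5, 1 mM DTT, 50% glycerol and 0.1 mM EDTA at 0 °C for 10 min. This was added to each enzyme's standard reaction mix with poly(dA)/oligo(dT)18 (A/T = 2/1) template-primer and dTTP substrate, then incubated at 37 °C for 60 min. Activity is given as % of inhibitor-free control.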

[1] = target: human pol λ (full-length, residues 1–575) (Homo sapiens, UniProt Q9UGP5); test: Pol assay, full-length human pol λ; format: biochemical; conditions: 100 and 1,000 nM PGG, Fig. 1C
Outline: as §1

mouse pol ι = mouse pol ι (Mus musculus, UniProt Q6R3M4); test: Pol assay, mouse pol ι; format: biochemical
Outline: as §1

T4 pol = T4 pol (Enterobacteria phage T4, UniProt P04415); test: Pol assay, T4 pol; format: biochemical; conditions: supplemental Fig. S1A
Outline: as §1

HCV NS3 protease = conditions: read-out: IC50, HCV NS3 protease; cited from earlier work
rice pol λ = rice pol λ (Oryza sativa subsp. japonica, UniProt Q67VC8); test: Pol assay, rice pol λ; format: biochemical; conditions: supplemental Fig. S1A
Outline: as §1

human pol δ = human pol δ (Homo sapiens, UniProt P28340); test: Pol assay, human pol δ; format: biochemical
Outline: as §1

Neutral endopeptidase = conditions: read-out: IC50, Neutral endopeptidase; cited from earlier work
[2] = tested on: human DU145 prostate cancer (PCa) xenografts; conditions: cited from earlier work
calf primase of pol α = test: Primase assay; format: biochemical; conditions: highest tested concentration 1 μM, supplemental Fig. S1B
[3] = target: Klenow fragment of E. coli pol I (Escherichia coli, UniProt P00582); test: Pol assay, Klenow fragment of E. coli pol I; format: biochemical; conditions: supplemental Fig. S1A
Outline: as §1

Beta-secretase = conditions: cited from earlier work
[4] = target: mouse IMP dehydrogenase (type II) (Mus musculus, UniProt P24547); test: IMP dehydrogenase assay; format: biochemical; conditions: highest tested concentration 1 μM, supplemental Fig. S1B
T4 polynucleotide kinase = T4 polynucleotide kinase (Enterobacteria phage T4, UniProt P06855); test: T4 polynucleotide kinase assay; format: biochemical; conditions: highest tested concentration 1 μM, supplemental Fig. S1B
isolated nuclei = conditions: cited from earlier work
human topoisomerase II = human topoisomerase II (Homo sapiens, UniProt P11388); test: DNA topoisomerase II assay; format: biochemical; conditions: highest tested concentration 1 μM, supplemental Fig. S1B
Outline: (§2)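 Topoisomerases I and II were purified from human placenta, and DNase I came from bovine pancreas. Each activity was measured in a standard assay following the supplier's specifications.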

H^+, K^+- ATPase = conditions: cited from earlier work
human pol ε = human pol ε (Homo sapiens, UniProt Q07864); test: Pol assay, human pol ε; format: biochemical
Outline: as §1

Aminopeptidase N = conditions: read-out: IC50, Aminopeptidase N; cited from earlier work
human pol γ = human pol γ (Homo sapiens, UniProt P54098); test: Pol assay, human pol γ; format: biochemical; conditions: 100 and 1,000 nM PGG, Fig. 1C; compared with B- and Y-family pols
Outline: as §1

bovine DNase I = bovine DNase I (Bos taurus, UniProt P00639); test: DNase I assay; format: biochemical; conditions: highest tested concentration 1 μM, supplemental Fig. S1B
Outline: as §2

T7 RNA polymerase = T7 RNA polymerase (Escherichia phage T7, UniProt P00573); test: T7 RNA polymerase assay; format: biochemical; conditions: highest tested concentration 1 μM, supplemental Fig. S1B
del-2 pol λ (245–575) = del-2 pol λ (245–575) (Homo sapiens, UniProt Q9UGP5); test: Pol assay, del-2 pol λ mutant; format: biochemical
Outline: as §1

[5] = tested on: rat liver microsomal 5 α-reductase; conditions: cited from earlier work
human pol η = human pol η (Homo sapiens, UniProt Q9Y253); test: Pol assay, human pol η; format: biochemical
Outline: as §1

human pol κ = target: T1, human pol κ (Homo sapiens, UniProt Q9UBT6); test: Pol assay, pol κ; format: biochemical; conditions: for Ki: pol κ
T1 sequence (Q9UBT6 1-560 limits assumed): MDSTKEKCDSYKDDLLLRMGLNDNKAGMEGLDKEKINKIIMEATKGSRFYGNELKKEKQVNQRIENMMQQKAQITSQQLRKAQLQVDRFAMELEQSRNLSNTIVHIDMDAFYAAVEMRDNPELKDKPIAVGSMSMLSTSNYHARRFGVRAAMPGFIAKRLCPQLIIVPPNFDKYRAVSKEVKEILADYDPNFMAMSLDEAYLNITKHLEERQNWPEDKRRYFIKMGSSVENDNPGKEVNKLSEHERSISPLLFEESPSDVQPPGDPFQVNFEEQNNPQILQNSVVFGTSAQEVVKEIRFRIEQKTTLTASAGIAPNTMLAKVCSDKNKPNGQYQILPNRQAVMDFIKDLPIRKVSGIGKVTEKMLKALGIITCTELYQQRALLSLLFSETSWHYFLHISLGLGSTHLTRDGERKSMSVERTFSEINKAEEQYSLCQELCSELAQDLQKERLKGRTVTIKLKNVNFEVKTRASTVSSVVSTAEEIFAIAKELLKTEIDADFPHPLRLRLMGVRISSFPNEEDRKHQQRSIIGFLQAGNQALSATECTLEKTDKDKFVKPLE
Outline: as §1

human PCa PC-3 cells = conditions: i.p. injection, every other day, 25 mg/kg, nude mice; cited from earlier work
human topoisomerase I = human topoisomerase I (Homo sapiens, UniProt P11387); test: DNA topoisomerase I assay; format: biochemical; conditions: highest tested concentration 1 μM, supplemental Fig. S1B
Outline: as §2

Chain of human pol ε (Q07864 whole entry): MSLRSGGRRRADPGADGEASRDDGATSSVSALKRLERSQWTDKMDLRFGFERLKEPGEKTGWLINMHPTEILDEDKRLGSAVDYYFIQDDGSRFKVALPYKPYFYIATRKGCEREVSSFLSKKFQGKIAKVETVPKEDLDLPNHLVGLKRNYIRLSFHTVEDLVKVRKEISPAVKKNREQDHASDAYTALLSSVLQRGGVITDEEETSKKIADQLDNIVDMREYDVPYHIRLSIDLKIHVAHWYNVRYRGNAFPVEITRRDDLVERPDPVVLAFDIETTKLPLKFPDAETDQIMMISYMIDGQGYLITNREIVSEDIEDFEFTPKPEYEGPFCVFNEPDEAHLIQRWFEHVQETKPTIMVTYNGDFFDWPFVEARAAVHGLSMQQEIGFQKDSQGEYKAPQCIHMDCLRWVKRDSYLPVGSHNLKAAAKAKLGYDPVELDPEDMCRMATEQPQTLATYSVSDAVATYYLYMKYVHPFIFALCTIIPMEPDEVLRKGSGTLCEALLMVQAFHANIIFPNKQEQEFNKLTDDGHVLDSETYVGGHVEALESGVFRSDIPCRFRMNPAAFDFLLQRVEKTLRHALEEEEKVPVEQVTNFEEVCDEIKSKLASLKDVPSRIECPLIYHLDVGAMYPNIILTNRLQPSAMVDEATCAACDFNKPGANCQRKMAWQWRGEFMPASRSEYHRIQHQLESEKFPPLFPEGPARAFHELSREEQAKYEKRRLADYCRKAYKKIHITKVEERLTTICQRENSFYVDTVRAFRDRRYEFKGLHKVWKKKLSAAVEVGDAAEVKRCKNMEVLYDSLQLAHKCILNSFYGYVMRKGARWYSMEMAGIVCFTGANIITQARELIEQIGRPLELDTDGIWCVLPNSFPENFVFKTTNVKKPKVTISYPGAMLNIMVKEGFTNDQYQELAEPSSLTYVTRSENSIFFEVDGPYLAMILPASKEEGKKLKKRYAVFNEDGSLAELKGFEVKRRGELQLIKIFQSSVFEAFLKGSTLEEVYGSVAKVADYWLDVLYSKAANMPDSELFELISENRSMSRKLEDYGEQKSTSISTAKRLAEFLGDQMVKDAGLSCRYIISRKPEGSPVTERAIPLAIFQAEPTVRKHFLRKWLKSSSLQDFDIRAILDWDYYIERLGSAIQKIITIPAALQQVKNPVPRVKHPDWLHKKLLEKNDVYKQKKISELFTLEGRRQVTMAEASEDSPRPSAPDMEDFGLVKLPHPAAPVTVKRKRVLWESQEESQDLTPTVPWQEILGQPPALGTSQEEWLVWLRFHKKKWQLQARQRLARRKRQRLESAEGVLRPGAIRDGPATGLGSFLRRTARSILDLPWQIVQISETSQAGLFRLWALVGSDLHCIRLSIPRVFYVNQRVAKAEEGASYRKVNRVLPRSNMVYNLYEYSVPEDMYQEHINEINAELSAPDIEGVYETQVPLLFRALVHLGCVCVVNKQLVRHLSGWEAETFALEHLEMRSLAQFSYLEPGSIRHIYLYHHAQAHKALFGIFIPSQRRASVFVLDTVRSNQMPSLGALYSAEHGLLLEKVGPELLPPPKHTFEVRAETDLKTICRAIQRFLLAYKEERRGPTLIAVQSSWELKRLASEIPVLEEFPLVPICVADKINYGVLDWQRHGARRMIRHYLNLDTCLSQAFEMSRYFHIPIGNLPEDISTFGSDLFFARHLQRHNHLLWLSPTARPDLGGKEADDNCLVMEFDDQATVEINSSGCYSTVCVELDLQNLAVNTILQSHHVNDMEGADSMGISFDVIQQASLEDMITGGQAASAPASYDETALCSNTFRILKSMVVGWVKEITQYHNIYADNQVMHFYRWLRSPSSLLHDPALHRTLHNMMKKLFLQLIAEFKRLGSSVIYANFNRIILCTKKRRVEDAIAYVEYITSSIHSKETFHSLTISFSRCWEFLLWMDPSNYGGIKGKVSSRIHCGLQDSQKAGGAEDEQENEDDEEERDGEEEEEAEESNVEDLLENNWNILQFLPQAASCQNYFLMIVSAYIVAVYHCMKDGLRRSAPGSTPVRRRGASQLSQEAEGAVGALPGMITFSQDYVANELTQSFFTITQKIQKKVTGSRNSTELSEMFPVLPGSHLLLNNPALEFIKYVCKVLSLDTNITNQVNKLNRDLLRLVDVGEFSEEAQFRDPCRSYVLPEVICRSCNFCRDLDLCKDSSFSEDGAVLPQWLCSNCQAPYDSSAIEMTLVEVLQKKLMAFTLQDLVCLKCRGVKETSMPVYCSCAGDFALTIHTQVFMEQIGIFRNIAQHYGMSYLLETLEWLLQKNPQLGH
Chain of human pol δ (P28340 whole entry): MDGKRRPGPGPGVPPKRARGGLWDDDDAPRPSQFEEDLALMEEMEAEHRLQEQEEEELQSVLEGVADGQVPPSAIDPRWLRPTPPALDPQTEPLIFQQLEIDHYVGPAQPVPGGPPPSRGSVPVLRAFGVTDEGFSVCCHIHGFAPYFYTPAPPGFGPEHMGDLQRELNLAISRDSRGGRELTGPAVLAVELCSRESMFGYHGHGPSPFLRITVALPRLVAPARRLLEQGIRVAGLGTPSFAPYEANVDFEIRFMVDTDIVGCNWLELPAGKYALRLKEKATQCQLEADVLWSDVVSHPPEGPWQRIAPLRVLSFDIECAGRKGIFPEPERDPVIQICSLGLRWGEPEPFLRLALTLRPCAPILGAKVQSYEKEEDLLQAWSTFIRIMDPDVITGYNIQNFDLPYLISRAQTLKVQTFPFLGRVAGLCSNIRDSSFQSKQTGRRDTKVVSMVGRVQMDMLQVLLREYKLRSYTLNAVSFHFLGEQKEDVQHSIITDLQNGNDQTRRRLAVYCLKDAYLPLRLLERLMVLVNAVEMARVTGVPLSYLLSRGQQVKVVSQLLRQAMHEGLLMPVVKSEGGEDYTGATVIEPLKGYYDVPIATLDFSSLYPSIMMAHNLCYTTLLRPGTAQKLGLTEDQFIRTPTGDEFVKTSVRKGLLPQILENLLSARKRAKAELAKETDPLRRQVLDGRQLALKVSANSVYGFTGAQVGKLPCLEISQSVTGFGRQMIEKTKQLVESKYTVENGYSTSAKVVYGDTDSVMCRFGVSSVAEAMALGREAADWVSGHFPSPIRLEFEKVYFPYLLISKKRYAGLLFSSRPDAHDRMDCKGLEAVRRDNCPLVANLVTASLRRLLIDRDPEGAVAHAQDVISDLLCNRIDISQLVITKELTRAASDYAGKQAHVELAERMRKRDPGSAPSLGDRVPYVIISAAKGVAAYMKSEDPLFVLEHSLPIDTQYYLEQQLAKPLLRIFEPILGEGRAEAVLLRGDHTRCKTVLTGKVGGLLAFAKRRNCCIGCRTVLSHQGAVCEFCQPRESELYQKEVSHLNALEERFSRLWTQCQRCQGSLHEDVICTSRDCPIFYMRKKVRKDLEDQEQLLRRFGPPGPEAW
Chain of human pol η (Q9Y253 whole entry): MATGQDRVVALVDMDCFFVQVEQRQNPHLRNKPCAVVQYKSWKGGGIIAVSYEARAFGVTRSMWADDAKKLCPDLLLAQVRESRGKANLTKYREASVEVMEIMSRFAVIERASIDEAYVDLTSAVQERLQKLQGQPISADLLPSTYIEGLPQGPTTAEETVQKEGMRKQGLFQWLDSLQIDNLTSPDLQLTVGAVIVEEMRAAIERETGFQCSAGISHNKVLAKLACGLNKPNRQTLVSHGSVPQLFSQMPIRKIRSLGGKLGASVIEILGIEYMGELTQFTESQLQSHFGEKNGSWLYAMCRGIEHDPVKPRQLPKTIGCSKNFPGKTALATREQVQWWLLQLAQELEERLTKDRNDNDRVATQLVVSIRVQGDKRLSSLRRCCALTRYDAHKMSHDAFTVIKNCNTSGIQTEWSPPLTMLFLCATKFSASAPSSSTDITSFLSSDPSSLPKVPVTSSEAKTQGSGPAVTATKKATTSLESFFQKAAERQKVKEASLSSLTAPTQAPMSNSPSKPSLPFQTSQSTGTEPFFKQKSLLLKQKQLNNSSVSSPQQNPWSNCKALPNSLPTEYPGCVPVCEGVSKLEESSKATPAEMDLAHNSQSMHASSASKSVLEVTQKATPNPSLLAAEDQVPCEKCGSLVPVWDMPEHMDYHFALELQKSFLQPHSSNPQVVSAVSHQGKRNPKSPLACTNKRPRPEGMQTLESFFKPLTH
Chain of mouse pol ι (Q6R3M4 whole entry): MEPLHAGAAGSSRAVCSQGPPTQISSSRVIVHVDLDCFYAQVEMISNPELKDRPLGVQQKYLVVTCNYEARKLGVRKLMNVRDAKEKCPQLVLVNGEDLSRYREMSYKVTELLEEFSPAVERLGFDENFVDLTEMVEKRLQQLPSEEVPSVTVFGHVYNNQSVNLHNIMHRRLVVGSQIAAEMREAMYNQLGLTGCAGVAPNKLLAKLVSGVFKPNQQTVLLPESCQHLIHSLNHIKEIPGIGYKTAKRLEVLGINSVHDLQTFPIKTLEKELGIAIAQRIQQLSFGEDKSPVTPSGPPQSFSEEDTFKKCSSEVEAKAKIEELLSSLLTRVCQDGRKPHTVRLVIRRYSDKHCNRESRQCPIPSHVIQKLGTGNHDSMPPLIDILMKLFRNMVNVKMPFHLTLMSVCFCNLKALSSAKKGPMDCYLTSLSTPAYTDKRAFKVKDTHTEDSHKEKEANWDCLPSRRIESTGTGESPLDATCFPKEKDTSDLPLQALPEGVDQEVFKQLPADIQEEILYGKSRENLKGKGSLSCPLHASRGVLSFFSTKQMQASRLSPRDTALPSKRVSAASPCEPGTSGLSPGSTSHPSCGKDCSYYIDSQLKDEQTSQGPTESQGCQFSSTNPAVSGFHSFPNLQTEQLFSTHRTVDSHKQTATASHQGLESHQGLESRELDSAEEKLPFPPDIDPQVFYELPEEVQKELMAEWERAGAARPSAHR
Chain of bovine DNase I (P00639 23-282): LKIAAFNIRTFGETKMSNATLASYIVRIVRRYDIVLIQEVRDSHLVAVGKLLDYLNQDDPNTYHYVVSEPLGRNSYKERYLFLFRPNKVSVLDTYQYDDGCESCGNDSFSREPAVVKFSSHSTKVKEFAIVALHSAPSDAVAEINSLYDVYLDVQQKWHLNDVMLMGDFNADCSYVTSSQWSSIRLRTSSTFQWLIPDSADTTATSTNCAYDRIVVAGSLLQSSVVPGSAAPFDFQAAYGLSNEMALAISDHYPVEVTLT

## O=C(OC[C@H]1O[C@@H](OC(=O)c2cc(O)c(O)c(O)c2)[C@H](OC(=O)c2cc(O)c(O)c(O)c2)[C@@H](OC(=O)c2cc(O)c(O)c(O)c2)[C@@H]1OC(=O)c1cc(O)c(O)c(O)c1)c1cc(O)c(O)c(O)c1 [PGG, 1,2,3,4,6-penta-O-galloyl-β-D-glucose]
Cauliflower pol α
  effect on cauliflower pol α activity: not influenced
[1]
  effect on pol λ activity: not affected; also recorded: not sensitive
Mouse pol ι
  IC50: 0.03 to 0.045 µM
Mouse pol ι; 100 and 1,000 nM PGG, Fig. 1C
  effect on pol ι activity: significantly inhibit
T4 pol
  effect on T4 pol activity: not influenced
HCV NS3 protease
  IC50: 1.6 µM
Rice pol λ
  effect on rice pol λ activity: not influenced
Human pol δ; 100 and 1,000 nM PGG, Fig. 1C
  effect on pol δ activity: significantly inhibit
Human pol δ; IC50, pol δ, range stated for replicative pols (α, δ and ε) together
  IC50: < 0.1 µM and 0.013 to 0.066 µM
Neutral endopeptidase
  IC50: 12.5 µM
[2]; daily intra-peritoneal injection 20 mg/kg body weight, nude mice
  in vivo growth of DU145 xenografts: suppresses
[2]; mouse, in vivo
  effect on body weight: without evident adverse effect
Calf primase of pol α
  effect on calf primase of pol α activity: did not suppress
[3]
  effect on Klenow fragment of E. coli pol I activity: not influenced
Beta-secretase
  Mode of Inhibition, Beta-secretase: Non-competitive for Rh-EVNLDAEFK-Quencher
Beta-secretase; read-out: IC50, Beta-secretase
  IC50: 3.76 µM
Beta-secretase; read-out: Ki, Beta-secretase
  Ki: 5.13 µM
[4]
  effect on mouse IMP dehydrogenase (type II) activity: did not suppress
T4 polynucleotide kinase
  effect on T4 polynucleotide kinase activity: did not suppress
Isolated nuclei
  inhibition of DNA replicative synthesis compared with aphidocolin: superior efficacy
Human topoisomerase II
  effect on human topoisomerase II activity: did not suppress
H^+, K^+- ATPase
  Mode of Inhibition, H^+, K^+- ATPase: Non-competitive for K^+
H^+, K^+- ATPase; read-out: IC50, H^+, K^+- ATPase
  IC50: 0.166 µM
Human pol ε; 100 and 1,000 nM PGG, Fig. 1C
  effect on pol ε activity: significantly inhibit
Human pol ε; IC50, pol ε, range stated for replicative pols (α, δ and ε) together
  IC50: < 0.1 µM and 0.013 to 0.066 µM
Aminopeptidase N
  IC50: 6.5 µM
Human pol γ
  inhibitory activity on pol γ (family A): lower
Bovine DNase I
  effect on bovine DNase I activity: did not suppress
T7 RNA polymerase
  effect on T7 RNA polymerase activity: did not suppress
del-2 pol λ (245–575)
  IC50: 0.117 µM
[5]
  Mode of Inhibition, 5-alpha-Reductase, NADPH: competitive inhibitor; also recorded: Competitive for NADPH
  Mode of Inhibition, 5-alpha-Reductase, testosterone: non-competitive inhibitor; also recorded: Non-competitive for testosterone
[5]; read-out: IC50, 5-alpha-Reductase
  IC50: 7.8 µM
[5]; read-out: Ki, 5-alpha-Reductase, NADPH, competitive for NADPH
  Ki: 0.48 µM
Human pol η
  IC50: 0.03 to 0.045 µM
Human pol η; 100 and 1,000 nM PGG, Fig. 1C
  effect on pol η activity: significantly inhibit
Human pol κ
  IC50: 0.03 µM
  Mode of Inhibition, pol κ, DNA template-primer: Non-competitive for DNA template-primer
  Mode of Inhibition, pol κ, dNTP: Non-competitive for dNTP
Human pol κ; 100 and 1,000 nM PGG, Fig. 1C
  effect on pol κ activity: significantly inhibit
Human pol κ; with respect to DNA template-primer
  Ki: 0.0093 µM
Human pol κ; with respect to dNTP
  Ki: 0.0151 µM
Human pol κ; PGG 10 and 100 nM, supplemental Table S1
  effect of 0.05% NP-40 on the inhibitory effect on pol κ: not reversed
Human pol κ; poly(rC) 50 μM, BSA 200 μg/ml
  effect of poly(rC) or BSA on the inhibitory effect on pol κ: neither poly(rC) nor BSA influenced
Human PCa PC-3 cells
  growth of PC-3 cells inoculated into the tibia: positive inhibitory efficacy
Human topoisomerase I
  effect on human topoisomerase I activity: did not suppress

Source: paper PMC2943143 (Biochemical pharmacology, 2010)
